# Measurements from ChEMBL document CHEMBL4219120, “Synthesis and SAR study of new hydroxy and chloro-substituted 2,4-diphenyl 5H-chromeno[4,3-b]pyridines as selective topoisomerase IIα-targeting anticancer agents” (Bioorg Med Chem, 2018).
# Active and inactive are the calls of the source. The calls are words filed in the database; no cut-off is given here.
# Biological target: DNA topoisomerase 2-alpha (Homo sapiens) (UniProt P11388)
# Experiment: Inhibition of recombinant human topoisomerase 2alpha assessed as decrease in relaxation of supercoiled pBR322 DNA at 100 uM after 30 mins by agarose gel electrophoresis relative to control
# Conditions: not given
# Procedure, shortened: (§1)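 Recombinant human topo IIα (1 unit) with 100 ng supercoiled pBR322 in 10 mM Tris-HCl pH 7.9, 50 mM NaCl, 50 mM KCl, 5 mM MgCl2, 1 mM EDTA, 1 mM ATP, 15 µg/mL BSA, 30 min at 37 °C. Quenched with 7 mM EDTA. 0.8% agarose/TAE gel, 50 V, 1 h; EtBr stain; UV densitometry. Compounds came from 20 mM DMSO stocks. 20 µM was tested only when inhibition at 100 µM exceeded 30%. Etoposide was the positive control.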
# DNA topoisomerase 2-alpha (Homo sapiens), sequence (P11388 whole entry): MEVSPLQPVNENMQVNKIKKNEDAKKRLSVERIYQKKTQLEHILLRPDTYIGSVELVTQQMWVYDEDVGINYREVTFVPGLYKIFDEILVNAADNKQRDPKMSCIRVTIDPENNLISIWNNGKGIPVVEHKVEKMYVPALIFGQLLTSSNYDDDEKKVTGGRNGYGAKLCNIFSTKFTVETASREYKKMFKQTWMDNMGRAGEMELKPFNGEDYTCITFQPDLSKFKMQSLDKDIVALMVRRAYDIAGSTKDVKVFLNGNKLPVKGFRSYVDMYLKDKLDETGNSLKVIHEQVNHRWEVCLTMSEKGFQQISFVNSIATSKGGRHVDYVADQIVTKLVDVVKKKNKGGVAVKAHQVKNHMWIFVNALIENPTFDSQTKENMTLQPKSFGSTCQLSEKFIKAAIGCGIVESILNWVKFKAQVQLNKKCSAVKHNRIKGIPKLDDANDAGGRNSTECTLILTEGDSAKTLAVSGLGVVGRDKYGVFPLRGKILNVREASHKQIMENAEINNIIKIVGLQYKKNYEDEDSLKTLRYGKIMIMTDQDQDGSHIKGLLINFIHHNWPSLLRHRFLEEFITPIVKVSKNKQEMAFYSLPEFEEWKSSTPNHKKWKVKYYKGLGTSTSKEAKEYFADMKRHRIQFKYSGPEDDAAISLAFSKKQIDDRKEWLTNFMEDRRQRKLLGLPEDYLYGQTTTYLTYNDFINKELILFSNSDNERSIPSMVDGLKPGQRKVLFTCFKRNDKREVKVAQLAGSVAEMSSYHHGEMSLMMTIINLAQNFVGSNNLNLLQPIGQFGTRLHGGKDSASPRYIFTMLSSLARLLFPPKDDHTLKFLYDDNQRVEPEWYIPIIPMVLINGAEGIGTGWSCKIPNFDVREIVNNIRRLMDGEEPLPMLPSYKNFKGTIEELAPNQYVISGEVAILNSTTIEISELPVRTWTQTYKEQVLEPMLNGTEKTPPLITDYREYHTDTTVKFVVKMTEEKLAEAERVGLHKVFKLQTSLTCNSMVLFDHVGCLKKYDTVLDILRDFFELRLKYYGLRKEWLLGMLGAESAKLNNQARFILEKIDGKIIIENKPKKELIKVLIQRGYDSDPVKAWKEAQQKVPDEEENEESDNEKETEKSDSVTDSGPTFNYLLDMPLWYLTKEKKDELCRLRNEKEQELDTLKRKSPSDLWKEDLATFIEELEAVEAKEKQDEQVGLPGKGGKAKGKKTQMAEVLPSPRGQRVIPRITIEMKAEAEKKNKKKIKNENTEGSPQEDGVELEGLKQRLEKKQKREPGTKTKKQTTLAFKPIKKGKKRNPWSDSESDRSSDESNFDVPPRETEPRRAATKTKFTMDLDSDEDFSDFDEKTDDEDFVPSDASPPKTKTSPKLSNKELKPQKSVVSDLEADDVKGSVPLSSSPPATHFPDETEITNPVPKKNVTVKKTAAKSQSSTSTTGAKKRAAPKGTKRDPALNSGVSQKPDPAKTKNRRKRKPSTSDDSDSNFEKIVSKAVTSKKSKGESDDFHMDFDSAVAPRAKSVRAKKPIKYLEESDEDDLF
row,Structure (SMILES),inhibition [%]
1,Oc1ccccc1-c1cc(-c2cccc(Cl)c2)nc2c1COc1ccccc1-2,75.1
2,Oc1ccccc1-c1cc(-c2ccc(Cl)cc2)nc2c1COc1ccccc1-2,88.9
3,Oc1cccc(-c2cc(-c3ccccc3Cl)c3c(n2)-c2ccccc2OC3)c1,91.7
4,Oc1cccc(-c2cc(-c3ccccc3Cl)nc3c2COc2ccccc2-3)c1,90.8

# Results, then the compound that gave them:
row,inhibition [%],Structure (SMILES)
1,87.8,Oc1ccc(-c2cc(-c3ccc(Cl)cc3)nc3c2COc2ccccc2-3)cc1
2,95.9,Oc1ccc(-c2cc(-c3cccc(Cl)c3)nc3c2COc2ccccc2-3)cc1
3,63.6,Oc1cccc(-c2cc(-c3cccc(Cl)c3)c3c(n2)-c2ccccc2OC3)c1

# Biological target: DNA topoisomerase 2-alpha (Homo sapiens) (UniProt P11388)
# Experiment: Inhibition of recombinant human topoisomerase 2alpha assessed as decrease in relaxation of supercoiled pBR322 DNA at 20 uM after 30 mins by agarose gel electrophoresis relative to control
# Conditions: not given
# Procedure, shortened: as §1
row,Structure (SMILES),inhibition
1,Oc1ccccc1-c1cc(-c2cccc(Cl)c2)nc2c1COc1ccccc1-2,51.9%
2,Oc1ccccc1-c1cc(-c2ccc(Cl)cc2)nc2c1COc1ccccc1-2,56.6%
3,Oc1cccc(-c2cc(-c3ccccc3Cl)c3c(n2)-c2ccccc2OC3)c1,57%
4,Oc1cccc(-c2cc(-c3ccccc3Cl)nc3c2COc2ccccc2-3)c1,57.3%

# Now from value to compound:
row,inhibition,Structure (SMILES)
1,41.9%,Oc1ccc(-c2cc(-c3ccc(Cl)cc3)nc3c2COc2ccccc2-3)cc1
2,57.3%,Oc1ccc(-c2cc(-c3cccc(Cl)c3)nc3c2COc2ccccc2-3)cc1
3,inactive,Oc1cccc(-c2cc(-c3cccc(Cl)c3)c3c(n2)-c2ccccc2OC3)c1

# Biological target: T1, DNA topoisomerase 1 (Homo sapiens) (UniProt P11387)
# T1 sequence (whole entry): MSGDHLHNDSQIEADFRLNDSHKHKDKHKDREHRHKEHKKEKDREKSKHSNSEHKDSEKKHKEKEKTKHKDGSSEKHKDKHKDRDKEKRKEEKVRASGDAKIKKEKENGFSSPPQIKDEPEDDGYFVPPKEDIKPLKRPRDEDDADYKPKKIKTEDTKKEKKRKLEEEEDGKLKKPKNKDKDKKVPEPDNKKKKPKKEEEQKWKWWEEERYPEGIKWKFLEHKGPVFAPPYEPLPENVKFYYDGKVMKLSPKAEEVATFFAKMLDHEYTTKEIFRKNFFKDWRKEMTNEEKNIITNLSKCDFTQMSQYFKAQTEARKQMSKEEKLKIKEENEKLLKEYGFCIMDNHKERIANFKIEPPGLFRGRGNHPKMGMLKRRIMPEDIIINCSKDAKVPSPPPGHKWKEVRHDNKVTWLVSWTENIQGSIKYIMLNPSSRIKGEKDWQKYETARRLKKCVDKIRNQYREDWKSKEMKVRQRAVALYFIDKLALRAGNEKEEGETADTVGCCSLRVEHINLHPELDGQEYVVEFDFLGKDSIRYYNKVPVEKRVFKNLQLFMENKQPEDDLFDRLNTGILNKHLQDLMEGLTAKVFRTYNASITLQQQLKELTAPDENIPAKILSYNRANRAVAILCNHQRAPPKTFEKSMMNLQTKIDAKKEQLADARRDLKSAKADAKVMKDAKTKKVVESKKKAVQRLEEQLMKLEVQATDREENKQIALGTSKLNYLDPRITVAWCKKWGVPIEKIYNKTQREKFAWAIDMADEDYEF
# Experiment: Inhibition of recombinant human topoisomerase 1 assessed as decrease in relaxation of supercoiled pBR322 DNA at 100 uM after 30 mins by agarose gel electrophoresis relative to control
# Conditions: not given
# Procedure, shortened: (§2)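 Supercoiled pBR322 (100 ng) with 1 unit recombinant human topo I in 10 mM Tris-HCl pH 7.9, 150 mM NaCl, 0.1% BSA, 0.1 mM spermidine, 5% glycerol, 30 min at 37 °C. Stopped with SDS/dye stop solution. Run on 0.8% agarose in TAE, 50 V, 1 h; EtBr-stained; bands quantitated under UV. Compounds came from 20 mM DMSO stocks. 20 µM was tested only when inhibition at 100 µM exceeded 30%. Camptothecin was the positive control.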
row,Structure (SMILES),inhibition
1,Oc1ccccc1-c1cc(-c2cccc(Cl)c2)nc2c1COc1ccccc1-2,4.4%
2,Oc1ccccc1-c1cc(-c2ccc(Cl)cc2)nc2c1COc1ccccc1-2,7.6%
3,Oc1cccc(-c2cc(-c3ccccc3Cl)c3c(n2)-c2ccccc2OC3)c1,inactive
4,Oc1cccc(-c2cc(-c3ccccc3Cl)nc3c2COc2ccccc2-3)c1,79.1%

# Continued, values first:
row,inhibition,Structure (SMILES)
1,inactive,Oc1ccc(-c2cc(-c3ccc(Cl)cc3)nc3c2COc2ccccc2-3)cc1
2,inactive,Oc1ccc(-c2cc(-c3cccc(Cl)c3)nc3c2COc2ccccc2-3)cc1
3,12%,Oc1cccc(-c2cc(-c3cccc(Cl)c3)c3c(n2)-c2ccccc2OC3)c1

# Biological target: T1, DNA topoisomerase 1 (Homo sapiens)
# Experiment: Inhibition of recombinant human topoisomerase 1 assessed as decrease in relaxation of supercoiled pBR322 DNA at 20 uM after 30 mins by agarose gel electrophoresis relative to control
# Conditions: not given
# Procedure, shortened: as §2
row,inhibition [%],Structure (SMILES)
1,1.7,Oc1cccc(-c2cc(-c3ccccc3Cl)nc3c2COc2ccccc2-3)c1

# System: HCT-15
# Experiment: Antiproliferative activity against human HCT15 cells after 72 hrs by CCK-8 assay
# Assay type: functional, cell-based
# Conditions: HCT-15, 72 h
# Procedure, shortened: (§3)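 Cells seeded at 2-4 x 10^4 per well and grown overnight in medium with 10% FBS (37 °C, 5% CO2). After 4 h FBS starvation, medium was replaced with medium containing graded compound concentrations for 72 h. CCK-8 was added for 4 h more, then absorbance read at 450 nm. IC50 came from a four-parameter logistic fit. Mean ± S.D. of three experiments, each in triplicate.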
row,Structure (SMILES),IC50 [µM]
1,Oc1ccccc1-c1cc(-c2cccc(Cl)c2)nc2c1COc1ccccc1-2,2.23
2,Oc1ccccc1-c1cc(-c2ccc(Cl)cc2)nc2c1COc1ccccc1-2,1.66
3,Oc1cccc(-c2cc(-c3ccccc3Cl)c3c(n2)-c2ccccc2OC3)c1,1.52
4,Oc1cccc(-c2cc(-c3ccccc3Cl)nc3c2COc2ccccc2-3)c1,0.87

# Continued by falling IC50, values first:
row,IC50 [µM],Structure (SMILES)
1,1.83,Oc1ccc(-c2cc(-c3ccc(Cl)cc3)nc3c2COc2ccccc2-3)cc1
2,1.77,Oc1ccc(-c2cc(-c3cccc(Cl)c3)nc3c2COc2ccccc2-3)cc1
3,1.23,Oc1cccc(-c2cc(-c3cccc(Cl)c3)c3c(n2)-c2ccccc2OC3)c1

# System: T47D
# Experiment: Antiproliferative activity against human T47D cells after 72 hrs by CCK-8 assay
# Assay type: functional, cell-based
# Conditions: not given
# Procedure, shortened: as §3
row,Structure (SMILES),IC50 [µM]
1,Oc1ccccc1-c1cc(-c2cccc(Cl)c2)nc2c1COc1ccccc1-2,1.23
2,Oc1ccccc1-c1cc(-c2ccc(Cl)cc2)nc2c1COc1ccccc1-2,> 50
3,Oc1cccc(-c2cc(-c3ccccc3Cl)c3c(n2)-c2ccccc2OC3)c1,0.86
4,Oc1cccc(-c2cc(-c3ccccc3Cl)nc3c2COc2ccccc2-3)c1,0.7

# Now from value to compound:
row,IC50 [µM],Structure (SMILES)
1,1.72,Oc1ccc(-c2cc(-c3ccc(Cl)cc3)nc3c2COc2ccccc2-3)cc1
2,0.88,Oc1ccc(-c2cc(-c3cccc(Cl)c3)nc3c2COc2ccccc2-3)cc1
3,0.86,Oc1cccc(-c2cc(-c3cccc(Cl)c3)c3c(n2)-c2ccccc2OC3)c1

# System: HeLa
# Experiment: Antiproliferative activity against human HeLa cells after 72 hrs by CCK-8 assay
# Assay type: functional, cell-based
# Conditions: not given
# Procedure, shortened: as §3
row,Structure (SMILES),IC50 [µM]
1,Oc1ccccc1-c1cc(-c2cccc(Cl)c2)nc2c1COc1ccccc1-2,0.68
2,Oc1ccccc1-c1cc(-c2ccc(Cl)cc2)nc2c1COc1ccccc1-2,> 50
3,Oc1cccc(-c2cc(-c3ccccc3Cl)c3c(n2)-c2ccccc2OC3)c1,0.74
4,Oc1cccc(-c2cc(-c3ccccc3Cl)nc3c2COc2ccccc2-3)c1,2.5

# Next, values leading:
row,IC50 [µM],Structure (SMILES)
1,0.86,Oc1ccc(-c2cc(-c3ccc(Cl)cc3)nc3c2COc2ccccc2-3)cc1
2,0.89,Oc1ccc(-c2cc(-c3cccc(Cl)c3)nc3c2COc2ccccc2-3)cc1
3,0.82,Oc1cccc(-c2cc(-c3cccc(Cl)c3)c3c(n2)-c2ccccc2OC3)c1

# Biological target: DNA topoisomerase 2-alpha (Homo sapiens) (UniProt P11388)
# Experiment: Inhibition of recombinant human topoisomerase 2alpha assessed as decrease in relaxation of supercoiled pBR322 DNA at 100 uM after 30 mins by agarose gel electrophoresis relative to etoposide
# Conditions: not given
row,Structure (SMILES),fold change (FC)
1,Oc1ccccc1-c1cc(-c2cccc(Cl)c2)nc2c1COc1ccccc1-2,1.13
2,Oc1ccccc1-c1cc(-c2ccc(Cl)cc2)nc2c1COc1ccccc1-2,1.34
3,Oc1cccc(-c2cc(-c3ccccc3Cl)nc3c2COc2ccccc2-3)c1,1.37

# Second part, the compound after the results:
row,fold change (FC),Structure (SMILES)
1,1.32,Oc1ccc(-c2cc(-c3ccc(Cl)cc3)nc3c2COc2ccccc2-3)cc1
2,1.44,Oc1ccc(-c2cc(-c3cccc(Cl)c3)nc3c2COc2ccccc2-3)cc1

# Biological target: DNA topoisomerase 2-alpha (Homo sapiens) (UniProt P11388)
# Experiment: Inhibition of recombinant human topoisomerase 2alpha assessed as decrease in relaxation of supercoiled pBR322 DNA at 20 uM after 30 mins by agarose gel electrophoresis relative to etoposide
# Conditions: not given
row,Structure (SMILES),fold change (FC)
1,Oc1ccccc1-c1cc(-c2cccc(Cl)c2)nc2c1COc1ccccc1-2,1.46
2,Oc1ccccc1-c1cc(-c2ccc(Cl)cc2)nc2c1COc1ccccc1-2,1.59
3,Oc1cccc(-c2cc(-c3ccccc3Cl)nc3c2COc2ccccc2-3)c1,1.61

# The remaining lines, values ahead:
row,fold change (FC),Structure (SMILES)
1,1.18,Oc1ccc(-c2cc(-c3ccc(Cl)cc3)nc3c2COc2ccccc2-3)cc1
2,1.61,Oc1ccc(-c2cc(-c3cccc(Cl)c3)nc3c2COc2ccccc2-3)cc1

# Biological target: T1, DNA topoisomerase 1 (Homo sapiens)
# Experiment: Inhibition of recombinant human topoisomerase 1 assessed as decrease in relaxation of supercoiled pBR322 DNA at 100 uM after 30 mins by agarose gel electrophoresis relative to camptothecin
# Conditions: not given
row,Structure (SMILES),fold change (FC)
1,Oc1ccccc1-c1cc(-c2cccc(Cl)c2)nc2c1COc1ccccc1-2,0.06
2,Oc1ccccc1-c1cc(-c2ccc(Cl)cc2)nc2c1COc1ccccc1-2,0.1
3,Oc1cccc(-c2cc(-c3ccccc3Cl)nc3c2COc2ccccc2-3)c1,0.99

# Second part, the compound after the results:
row,fold change (FC),Structure (SMILES)
1,inactive,Oc1ccc(-c2cc(-c3ccc(Cl)cc3)nc3c2COc2ccccc2-3)cc1
2,inactive,Oc1ccc(-c2cc(-c3cccc(Cl)c3)nc3c2COc2ccccc2-3)cc1

# Biological target: T1, DNA topoisomerase 1 (Homo sapiens)
# Experiment: Inhibition of recombinant human topoisomerase 1 assessed as decrease in relaxation of supercoiled pBR322 DNA at 20 uM after 30 mins by agarose gel electrophoresis relative to camptothecin
# Conditions: not given
row,fold change (FC),Structure (SMILES)
1,0.05,Oc1cccc(-c2cc(-c3ccccc3Cl)nc3c2COc2ccccc2-3)c1
